Efflux pump inh = blocks antifungal efflux pumps in multiplex yeast assay; inhibition, % at 10 µM; S. cerevisiae Candida pump triplex, Nile Red efflux; actives 0.44% (n = 330,000); AID 485275;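 active = plate passing quality check with inhibition over a set limit, or well fluorescence over plate mean plus 4 SD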;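 note: Nile Red retained in pooled yeast measured as flow cytometry median fluorescence; higher means more Nile Red kept so more efflux inhibition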
MEKK2 mut-MEK5 = signal of MEK5 binding to mutant human MEKK2 PB1 domain | percent response, % at 10 µM | bead flow cytometry, Alexa488-MEK5 binding to MEKK2 mutant | actives 0.35% (n = 290,000); in the data active = percent response above about 24%, passing the limit was not always enough
MEKK3 PB1 HTS = raises or lowers MEK5 binding to the human MEKK3 PB1 domain | Q99759 | bead-based flow cytometry, Alexa488-MEK5 binding to MEKK3; actives lie on both sides; 0 = blocked by unlabeled MEK5, 100 = vehicle | binding response (% of control), % at 10 µM | actives 1.4% (n = 290,000) | AID 1529;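 active = binding response more than 3 SD above or below the average of its plate-row segment, actives on both sides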;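 note: Alexa488 bead fluorescence after subtracting the streptavidin-only scavenger bead signal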
Target sequence (Q99759 whole entry, looked up, the tested form may be a part): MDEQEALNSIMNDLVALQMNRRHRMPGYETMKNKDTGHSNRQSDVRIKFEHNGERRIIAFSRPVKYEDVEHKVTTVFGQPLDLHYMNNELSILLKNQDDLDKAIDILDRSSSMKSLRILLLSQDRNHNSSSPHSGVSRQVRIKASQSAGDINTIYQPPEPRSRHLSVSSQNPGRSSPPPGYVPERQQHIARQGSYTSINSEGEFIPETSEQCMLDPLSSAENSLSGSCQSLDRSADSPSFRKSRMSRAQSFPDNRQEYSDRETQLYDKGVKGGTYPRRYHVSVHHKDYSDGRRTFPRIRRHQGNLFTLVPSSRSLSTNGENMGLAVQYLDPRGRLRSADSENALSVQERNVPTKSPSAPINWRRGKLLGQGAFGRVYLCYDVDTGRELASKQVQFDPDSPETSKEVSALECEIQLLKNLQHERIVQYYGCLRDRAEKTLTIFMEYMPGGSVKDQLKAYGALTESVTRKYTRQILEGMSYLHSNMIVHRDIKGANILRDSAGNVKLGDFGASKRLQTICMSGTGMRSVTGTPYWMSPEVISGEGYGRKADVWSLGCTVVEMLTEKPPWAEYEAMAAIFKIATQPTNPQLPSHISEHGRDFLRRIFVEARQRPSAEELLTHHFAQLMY
MEKK2 WT-MEK5 = raises or lowers MEK5 binding to wildtype human MEKK2 PB1 domain | Q9Y2U5 | binding response (% of control), % at 10 µM | actives 1.1% (n = 290,000) | bead flow cytometry, Alexa488-MEK5 binding to MEKK2 WT; actives lie on both sides; in the data active = binding response below about 67% or above about 130%
ABCG2 block = blocks JC-1 efflux by human ABCG2 transporter. Q9UNQ0. actives 0.1% (n = 190,000). IgMXP3 cells, flow cytometry. inhibition, % at 6.6 µM;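 active = inhibition above 80%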
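test system = two drug-resistant human cell lines, ABCG2 and ABCB1 | amount = 3 million cells/mL final, two lines in 1:1 ratio | reagent = JC-1 transporter substrate | doses = one concentration, 6.6 µM final | incubation = 10 min at 25 °C | signal = flow cytometric JC-1 green MFI at 530 nm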
ABCB1 block = human ABCB1 inhibition, ABCG2 as counter-screen; P08183; CCRF-Adr cells, JC-1 efflux, flow cytometry; inhibition, % at 6.6 µM; actives 0.067% (n = 190,000); AID 1326; in the data active = inhibition above about 40%;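 note: higher value means more JC-1 retained so stronger ABCB1 efflux block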
MEKK2wt confirm = raises or lowers MEK5 binding to wildtype human MEKK2, retest; bead flow cytometry, Alexa488-MEK5 binding to MEKK2 WT; actives lie on both sides; actives 2.4% (n = 5,900); binding response (% of control), % at 10 µM; AID 1892; shares compounds with MEKK3 PB1 HTS; in the data active = binding response below about 16% or above about 210%; inactive = in between
MEKK2mut confirm = signal of MEK5 binding to mutant human MEKK2, retest; bead flow cytometry, Alexa488-MEK5 binding to MEKK2 mutant; shares compounds with MEKK3 PB1 HTS; actives 2% (n = 5,900); AID 1893; percent response, % at 10 µM; in the data active = percent response mostly above about 71%, no sharp cut-off; inactive = mostly below about 38%;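 note: higher means compound restores mutant binding toward wildtype level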
MEKK3-MEK5 inh = confirmation of inhibitors of MEK5 binding to human MEKK3; shares compounds with MEKK3 PB1 HTS; bead flow cytometry, Alexa488-MEK5 binding to MEKK3; active compounds read low; binding response (% of control), % at 10 µM; actives 1.8% (n = 5,900); AID 1894;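 active = binding response below 72% of control, or above a set upper limit, though filed actives all read lower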;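 note: lower values mean stronger disruption of MEK5 binding to MEKK3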
Large screens that a line does not name were inactive (follow-up assays come after a bar, where shown); [ ] = dose if it differs, or a comment. Rows were chosen to be rich in hits. Some 2.5% of all compounds tested hit in one or more screens of this group.

O=C1NC(NS(=O)(=O)c2ccc(Cl)cc2)(C(F)(F)F)C(=O)N1Cc1cccnc1 (stereo not drawn)	none
NCCCC[C@H]1CN=C(N)N1CCc1cccc2ccccc12	none (no result: ABCG2 block, ABCB1 block)
CCOc1ccc(-c2c(C(=O)N/N=C/c3cccnc3)nnn2-c2nonc2N)cc1	none (no result: ABCG2 block, ABCB1 block)
O=C1CCCC2=C1C(c1ccc(Cl)cc1)n1c(s/c(=C\c3ccc4ccncc4c3)c1=O)=N2 (stereo not drawn)	MEKK3 PB1 HTS 141 | MEKK2wt confirm inactive | MEKK2mut confirm inactive | MEKK3-MEK5 inh inactive
CCOC(=O)c1cnc2c(ccc3ccccc32)c1NCCCN(C)C	MEKK2 WT-MEK5 151 (no result: ABCG2 block, ABCB1 block) | MEKK2wt confirm inactive | MEKK2mut confirm inactive | MEKK3-MEK5 inh inactive
CC(C)=N/N=C(/c1ccc([N+](=O)[O-])cc1)C12CN3CN(CN(C3)C1)C2	MEKK2 mut-MEK5 active, MEKK3 PB1 HTS 148 (no result: MEKK2 WT-MEK5) | MEKK2wt confirm inactive | MEKK2mut confirm inactive | MEKK3-MEK5 inh inactive
CC(=O)NC1=NN(C(C)=O)C2(CCCC2)S1	MEKK3 PB1 HTS 132 | MEKK2wt confirm inactive | MEKK2mut confirm inactive | MEKK3-MEK5 inh inactive
O=C(NCc1ccco1)c1cc([N+](=O)[O-])ccc1N1CCOCC1	none
CC(C)C[C@@H](CO)NC(=O)CC[C@H](NC(=O)OC(C)(C)C)C(=O)N(Cc1ccccc1)Cc1ccccc1	none (no result: ABCG2 block, ABCB1 block)
O=C(NNC(=S)Nc1cccc2ccccc12)c1cccc(Br)c1	MEKK3 PB1 HTS 80.0[inhibitor] | MEKK2wt confirm inactive | MEKK2mut confirm inactive | MEKK3-MEK5 inh inactive
Cc1ccc(S(=O)(=O)N2CCN(CC(=O)N/N=C/c3ccco3)CC2)cc1	none
CCS(=O)(=O)c1nc(S(=O)(=O)c2ccc(Cl)cc2)c(N2CCc3ccccc3C2)s1	MEKK3 PB1 HTS 135.0 | MEKK2wt confirm inactive | MEKK2mut confirm inactive | MEKK3-MEK5 inh inactive
Cc1noc(/C=C/N(C)C)c1S(=O)(=O)N1CCCC(C(=O)Nc2ccc(F)cc2F)C1 (stereo not drawn)	none (no result: ABCG2 block, ABCB1 block)
Cc1c(C(=O)N(Cc2ccccc2)Cc2cccs2)cnn1-c1ccc(Cl)cc1	MEKK3 PB1 HTS 132.0 (no result: ABCG2 block, ABCB1 block) | MEKK2wt confirm inactive | MEKK2mut confirm inactive | MEKK3-MEK5 inh inactive
O=C(O)CSc1nnc(-c2ccccc2Br)n1-c1cccc(C(F)(F)F)c1	none
Cc1ncc(CO)c(/C=N/NC(=O)c2ccccc2Br)c1O	MEKK2 WT-MEK5 5.0[inhibitor] | MEKK2wt confirm inactive | MEKK2mut confirm inactive | MEKK3-MEK5 inh inactive
C#CCOCCOCCOCCNc1nc(N2CCN(C(=O)[C@H](Cc3ccc(O)cc3)n3cc([C@@H](N)C(C)CC)nn3)CC2)nc(N2CCN(C(=O)[C@H](Cc3cc4ccccc4[nH]3)n3cc([C@@H](N)C(C)CC)nn3)CC2)n1 (stereo partly drawn)	MEKK2 mut-MEK5 59, MEKK2 WT-MEK5 208 | MEKK2wt confirm inactive | MEKK2mut confirm inactive | MEKK3-MEK5 inh inactive
N#CC1=C(N)Oc2cc(N)ccc2C1c1ccccc1Cl (stereo not drawn)	none (no result: ABCG2 block, ABCB1 block)
C#CCOCCOCCOCCNc1nc(N2CCN(C(=O)[C@H]([C@@H](C)CC)n3cc([C@@H](N)CO)nn3)CC2)nc(N2CCN(C(=O)[C@H](Cc3cc4ccccc4[nH]3)n3cc([C@@H](N)C(C)CC)nn3)CC2)n1 (stereo partly drawn)	MEKK2 mut-MEK5 56, MEKK2 WT-MEK5 181 | MEKK2wt confirm inactive | MEKK2mut confirm 87 | MEKK3-MEK5 inh inactive
CCCC(=O)C1=C(O)C(C(=O)OC)C(C)(C)CC1=NCc1ccccc1 (stereo not drawn)	none (no result: ABCG2 block, ABCB1 block)
CCCc1nn(C)c(C(N)=O)c1[N+](=O)[O-]	none
CCc1ccc(Nc2n[n+](-c3ccccc3)c(/C=C/c3ccccc3)s2)cc1	MEKK2 mut-MEK5 25, MEKK2 WT-MEK5 189 (no result: ABCG2 block, ABCB1 block) | MEKK2wt confirm inactive | MEKK2mut confirm inactive | MEKK3-MEK5 inh inactive
CNS(=O)(=O)c1ccc(NCC2COc3ccccc3O2)c([N+](=O)[O-])c1 (stereo not drawn)	MEKK3 PB1 HTS 133 | MEKK2wt confirm inactive | MEKK2mut confirm inactive | MEKK3-MEK5 inh inactive
NC(=O)N1c2ccccc2C=Cc2ccccc21	none
COc1cc2c(cc1OC)CN(C(=O)c1ccco1)CC2	MEKK3 PB1 HTS 143 | MEKK2wt confirm inactive | MEKK2mut confirm inactive | MEKK3-MEK5 inh inactive
CC1(C)CC(NC(=O)Cc2ccccc2[N+](=O)[O-])CC(C)(C)N1	MEKK3 PB1 HTS 142 | MEKK2wt confirm inactive | MEKK2mut confirm inactive | MEKK3-MEK5 inh inactive
COC(=O)c1ccc(S(=O)(=O)N2Cc3ccccc3C2)cc1	MEKK3 PB1 HTS 135 | MEKK2wt confirm inactive | MEKK2mut confirm inactive | MEKK3-MEK5 inh inactive
C#CCOCCOCCOCCNc1nc(N2CCN(C(=O)C([C@@H](C)CC)n3cc(C(N)COC(=O)C(F)(F)F)nn3)CC2)nc(N2CCN(C(=O)[C@H](Cc3cc4ccccc4[nH]3)n3cc(C(N)CO)nn3)CC2)n1 (stereo partly drawn)	MEKK2 WT-MEK5 143 (no result: ABCG2 block, ABCB1 block) | MEKK2wt confirm inactive | MEKK2mut confirm inactive | MEKK3-MEK5 inh inactive
CC(C)CNC(=O)c1cc(S(=O)(=O)N2CCOCC2)ccc1N1CCCC1	none (no result: ABCG2 block, ABCB1 block)
COc1ccc(C2CC(c3cccs3)=NN2S(C)(=O)=O)cc1 (stereo not drawn)	none (no result: ABCG2 block, ABCB1 block)
CCCCCN=C(N)N/N=C/c1c[nH]c2ccc(OC)cc12	MEKK2 mut-MEK5 40.0, MEKK2 WT-MEK5 263.0 (no result: ABCG2 block, ABCB1 block) | MEKK2wt confirm inactive | MEKK2mut confirm inactive | MEKK3-MEK5 inh inactive
CCN(CCNCC(O)COCc1ccc(Cl)cc1)c1cccc(C)c1 (stereo not drawn)	MEKK2 WT-MEK5 159.0 | MEKK2wt confirm inactive | MEKK2mut confirm inactive | MEKK3-MEK5 inh inactive
Cc1ccc(S(=O)(=O)N2CCN(CC(=O)N/N=C\c3ccncc3)CC2)cc1	none (no result: ABCG2 block, ABCB1 block)
CN(Cc1ccc(F)cc1)C(=O)CCc1nnc(-c2ccccc2)o1	none
O=C(c1ccc(F)cc1)c1ccc(CN2C(=O)c3ccccc3C2=O)o1	none
COc1ccc(S(=O)(=O)NCC(=O)N(CC(=O)NCC2CCCO2)c2c(C)cccc2C)cc1 (stereo not drawn)	none
O=C(CCc1ccccc1)c1nnc(-c2ccccc2)o1	none
O=c1nc(N/N=C/C=C/c2ccccc2)cn[nH]1	none (no result: ABCG2 block, ABCB1 block)
O=C1c2ccccc2C(=O)N1CCSc1nc2ccccc2c(=O)n1CCCN1CCOCC1	none
C[C@@H](CN1C2=NC[C@H](Cc3ccccc3)N2C[C@H]1Cc1ccc(O)cc1)NC(=O)CCC1CCCCC1	MEKK2 WT-MEK5 146.0 | MEKK2wt confirm inactive | MEKK2mut confirm inactive | MEKK3-MEK5 inh inactive
NC(=O)CSc1nnc(-c2ccccc2Br)n1-c1cccc(C(F)(F)F)c1	MEKK3 PB1 HTS 139 | MEKK2wt confirm inactive | MEKK2mut confirm inactive | MEKK3-MEK5 inh inactive
COCCCNC(=O)Cn1c(=O)n(CCCCCC(=O)Nc2ccccc2)c(=O)c2sccc21	none
COc1ccc2ccccc2c1-c1sc(Nc2ccccc2)n[n+]1-c1ccc(F)cc1	MEKK2 mut-MEK5 43, MEKK2 WT-MEK5 155 (no result: ABCG2 block, ABCB1 block) | MEKK2wt confirm inactive | MEKK2mut confirm inactive | MEKK3-MEK5 inh inactive

Compound activity (PubChem BioAssay)
